Most compounds without a hit are left out; they make up all but 4.6% or so of the library.
OX1R antag-1: blocks the human orexin 1 receptor; O43613; OX1R-expressing cells, FRET antagonist read-out; inhibition, % at 6.6 µM; 330,000 tested, 1.8% active; in the data active means inhibition mostly above about 38%, no sharp cut-off; inactive means mostly below about 40%
OX1R antag-2: antagonists of human orexin 1 receptor. CHO/OX1R cells, Fluo-8 calcium fluorescence, orexin A. O43613. AID 434989. inhibition, % at 5 µM. 330,000 tested, 0.43% active;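 active means inhibition above its plate's threshold, mean inhibition of all tested compounds on the plate plus 3 SD, cut at about 37% in these data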
TAAR1 antag: human TAAR1 antagonism; Q96RJ0; CHO RD-HGA16 TAAR1, Fluo-8 calcium fluorescence, antagonist; inhibition, % at 3 µM; 360,000 tested, 1.5% active; AID 624466;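 active means inhibition above a per-plate cutoff, the mean inhibition of test compounds on that plate plus 3 SD, cut at about 49% in these data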
Target sequence (Q96RJ0 whole entry, looked up): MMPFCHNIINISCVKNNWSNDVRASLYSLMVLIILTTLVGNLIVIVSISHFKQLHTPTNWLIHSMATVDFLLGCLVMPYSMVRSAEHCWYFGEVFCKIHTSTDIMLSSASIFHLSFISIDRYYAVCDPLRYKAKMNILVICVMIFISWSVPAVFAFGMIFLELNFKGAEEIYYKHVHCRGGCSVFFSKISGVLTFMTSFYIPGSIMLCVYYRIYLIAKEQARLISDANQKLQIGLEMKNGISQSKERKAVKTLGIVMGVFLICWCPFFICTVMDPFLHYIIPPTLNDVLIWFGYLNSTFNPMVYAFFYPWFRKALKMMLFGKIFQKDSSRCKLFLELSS
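Assay system: RD-HGA16 CHO cells with stable hTAAR1 and Gα16 / Reagent: EC80 β-phenethylamine stimulus / Doses: 3 µM, single point / Timing: dye loading 75 min at 37 °C, then 30 min room temperature / Measured by: Fluo-8 intracellular calcium dye fluorescence, real-time kinetic reads / Controls: vehicle wells and EC80 agonist wells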
GPR7 antag: blocks human GPR7 receptor signaling; inhibition, % at 4.4 µM; GPR7-expressing cells, fluorescence antagonist assay; P48145; AID 1861; 290,000 tested, 1.1% active; in the data active means inhibition above about 16%, passing the limit was not always enough;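 further: cells stimulated with the agonist NPW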
Target sequence (P48145 whole entry, looked up): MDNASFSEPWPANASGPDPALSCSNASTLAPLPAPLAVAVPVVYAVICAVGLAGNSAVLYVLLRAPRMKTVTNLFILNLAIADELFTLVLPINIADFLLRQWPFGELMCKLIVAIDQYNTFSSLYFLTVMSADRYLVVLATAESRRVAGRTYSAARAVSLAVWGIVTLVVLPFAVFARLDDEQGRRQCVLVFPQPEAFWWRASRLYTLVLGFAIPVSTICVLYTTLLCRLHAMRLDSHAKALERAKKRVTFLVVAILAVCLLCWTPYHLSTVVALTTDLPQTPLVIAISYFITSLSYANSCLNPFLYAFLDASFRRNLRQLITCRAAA
CHO parental Ca: counter-screen for OX1R antagonists: effect in parental CHO cells. parental CHO-K1, ATP-induced calcium, Fluo-8 fluorescence. inhibition, % at 5.6 µM. 330,000 tested, 0.63% active. AID 463079;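 active means inhibition above that plate's mean sample inhibition plus 3 SD, cut at about 26% in these data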
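Test system: parental CHO cells; detection: calcium-sensitive Fluo-8 fluorescence; evaluation: percent inhibition of calcium signal; also added: ATP as calcium-mobilizing challenge; repeats: one well per compound; control set: ATP-challenged DMSO wells low, unchallenged DMSO wells high; compound: single nominal dose of 5.6 µM per compound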
TAAR1 ag: agonists of human TAAR1; Q96RJ0; CHO RD-HGA16 TAAR1, Fluo-8 calcium fluorescence; vehicle wells 0%, saturating PEA agonist 100%; activation, % at 3 µM; 360,000 tested, 0.99% active;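 active means activation above the mean activation of all test compounds in the run plus 3 SD, cut at about 38% in these data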
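test system = CHO RD-HGA16 cells carrying human TAAR1 plus Gα16 | schedule = 17-24 h seeding, 75 min 37 °C dye, 30 min RT | compound dosing = 3 µM single concentration | control set = DMSO and PEA EC100 | replicates = n 1 | signal = Fluo-8 fluorescence, 5 s baseline then 140 s kinetic read | measure = percent activation vs PEA EC100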
Each line names hits and unclear results; the compound was inactive in the other large screens.

COc1ccc(C(=O)OCC(=O)c2c[nH]c3ccccc23)cc1OC	OX1R antag-1 32 (no result: GPR7 antag)
CCOC(=O)C1CCN(C(=O)c2sc3ncn(CC(=O)N4CCCCC4)c(=O)c3c2C)CC1	none (no result: OX1R antag-1, OX1R antag-2, GPR7 antag, CHO parental Ca)
Cc1cccc(-c2noc(C(C)NC(=O)c3ccco3)n2)c1 (configuration not stated)	none
CCCCNC(=O)c1nc(-c2cc3ccccc3[nH]2)oc1-c1cccc(C(F)(F)F)c1	none (no result: OX1R antag-1, OX1R antag-2, GPR7 antag, CHO parental Ca)
N#Cc1c(-c2ccccc2)nc(-c2ccccc2)nc1N1CCOCC1	TAAR1 ag 40.7
c1ccc(-c2cc(CSc3nc4ccccc4[nH]3)on2)cc1	OX1R antag-1 89, OX1R antag-2 75, CHO parental Ca 44
O=S(=O)(NCc1ccccc1)c1ccccc1NCCc1ccccc1	none (no result: GPR7 antag)
Cc1ccc(-n2nc(C(=O)O)c3ccccc3c2=O)cc1C	none
O=C(COC(=O)c1ccc(-c2ccccc2)cc1)Nc1ccccc1-c1ccccc1	none
COc1ccc(OCC(O)CNCCOc2ccccc2OC)c(C(C)(C)C)c1 (configuration not stated)	TAAR1 ag 50.4
O=c1[nH]nc(-c2ccc(NCCO)c([N+](=O)[O-])c2)c2ccccc12	OX1R antag-1 41.0
Fc1cccc(NC(=S)NCCc2ccccc2)c1	none
O=[N+]([O-])c1ccc(C2=CSC3=NCCN23)cc1	OX1R antag-1 46.9 (no result: GPR7 antag)
Cc1ccc(-n2c(=O)c3c4c(sc3n(Cc3cc(=O)n5ccccc5n3)c2=O)CCC4)cc1C	none
O=C(Nc1cccc(O)c1)c1ccc(NC(=O)c2cccs2)cc1	TAAR1 antag 52.3
Cc1cc(C)c(Cn2cnc(-c3ccc([N+](=O)[O-])cc3)c2)c(C)c1	none
CCOC(=O)/C(=C\c1ccc(Cl)cc1)c1nc2sc(C)c(C)c2c(=O)[nH]1	TAAR1 antag 91.8
Cc1nonc1NC(=O)Nc1cccnc1	none
CN(C(=O)c1cccnc1)c1nc(-c2ccccc2)cs1	CHO parental Ca 51.2
COc1ccc(C)cc1NC(=O)C1CCCN1S(=O)(=O)c1ccccc1F (configuration not stated)	OX1R antag-1 52 (no result: GPR7 antag)
O=C(Nc1ccc(Br)cc1)c1cc([N+](=O)[O-])cc([N+](=O)[O-])c1	none
Cc1ccc(NNC(=O)c2ccno2)cc1C	none
O=C1c2ccccc2C(=O)c2c1cccc2N(CCO)CCO	OX1R antag-1 59
COc1ccc(-c2nn(-c3ccccc3C)cc2CNC(C)Cn2cncn2)cc1F (configuration not stated)	none
CCc1ccc(-c2nc(CN3CCC(C(=O)NCCN(CC)c4ccccc4)CC3)c(C)o2)cc1	none
CCOC(=O)c1cc2c(=O)n3ccccc3nc2n(CCCOC)c1=NC(C)=O	OX1R antag-1 51
CC(NC(=O)Nc1ccc(F)cc1F)c1ccncc1 (configuration not stated)	none
CC(C)NS(=O)(=O)c1cccc2nsnc12	OX1R antag-1 71.8
CC(C)[C@H](CO)N(Cc1cccc(F)c1)c1nc(Nc2cccc(Cl)c2)c2ncn(C(C)C)c2n1	TAAR1 antag 73, CHO parental Ca 37, TAAR1 ag 53 (no result: GPR7 antag)
Cc1ccc(S(=O)(=O)/N=C2\C=C(NS(=O)(=O)c3ccccc3)C(=O)c3ccccc32)c(C)c1	none (no result: OX1R antag-1, OX1R antag-2, GPR7 antag, CHO parental Ca)
COc1cccc(N=Nc2c(N)[nH]n3c(=O)cc(-c4ccccc4)nc23)c1	none
Cc1ccccc1-c1cc(C(=O)NCc2cccc(C(F)(F)F)c2)n(CC2CC(c3cccnc3)=NO2)n1 (configuration not stated)	TAAR1 antag 55 (no result: GPR7 antag)
O=C(NC(NNc1ccc([N+](=O)[O-])cc1)(C(F)(F)F)C(F)(F)F)c1ccc(Cl)cc1	none
Nc1nc(CSC(=S)N2CCCCC2)nc(Nc2ccccc2)n1	OX1R antag-1 69.2
COc1ccc(CNC(=O)[C@]2(C)CCC[C@@]3(C)C4CC[C@@]5(C)C[C@]4(CCC32)CC5=O)cc1 (some centres not stated)	TAAR1 antag 49 (no result: GPR7 antag)
COC(=O)c1cc(S(=O)(=O)N2CCN(c3ccccc3OC)CC2)cn1C	none
COc1ccc([C@H]2C[C@@H](n3cc(C4CC4)nn3)[C@H](O)CN2C(=O)c2cccs2)cc1	none (no result: OX1R antag-1, OX1R antag-2, GPR7 antag, CHO parental Ca)
COc1ccc(C(=O)/C=C/c2cn(CC(O)CN3CCOCC3)c3ccccc23)cc1 (configuration not stated)	none (no result: TAAR1 antag, TAAR1 ag)
O=c1cc(NC2CCCCC2)[nH]c(=O)[nH]1	none (no result: GPR7 antag)
COCCN(CCOC)C(=O)COC(=O)c1cc([N+](=O)[O-])ccc1Cl	OX1R antag-1 48
Cc1ccccc1CNC(=O)C(=O)NCC1CCCN1S(=O)(=O)c1cccs1 (configuration not stated)	none (no result: OX1R antag-1, OX1R antag-2, GPR7 antag, CHO parental Ca)
Cc1coc2c(C)c3oc(=O)c(CCC(=O)N[C@@H](C)C(=O)N[C@@H](Cc4ccccc4)C(=O)O)c(C)c3cc12	OX1R antag-1 45
Cc1ccc(-n2nnnc2SCc2nnc(-c3ccccc3Br)o2)c(C)c1	OX1R antag-1 44.4, OX1R antag-2 62.8
CC(CCCC(C)(C)O)NC(=O)c1cc(COc2ccc3ncccc3c2)on1 (configuration not stated)	CHO parental Ca 24
O=C(CCCc1c[nH]c2ccccc12)NCCc1c[nH]c2ccccc12	OX1R antag-1 48.8
CC(C)C(c1nnnn1Cc1ccc(F)cc1)N1CCN(C2CCCC2)CC1 (configuration not stated)	none
CC(=O)c1ccc(-c2cc([C@H]3[C@H]4C=CC[C@@H](C)[C@@H]4C(=O)N3Cc3ccccc3)ccc2F)cc1	none (no result: GPR7 antag)
Cc1ccc(C(=O)NC(=S)NNC(=O)c2ccccc2[N+](=O)[O-])cc1	TAAR1 ag 38
Cn1c(CO)cnc1SCc1ccc([N+](=O)[O-])cc1	OX1R antag-1 73
CN(C(=O)COC(=O)c1cc([N+](=O)[O-])ccc1Cl)c1ccccc1	OX1R antag-1 66
O=c1[nH]c(/C=C\c2ccc(O)cc2)nc(O)c1[N+](=O)[O-]	OX1R antag-1 47
CC(C)OCCCn1c(=NC(=O)c2ccncc2)c(C#N)cc2c(=O)n3ccccc3nc21	OX1R antag-1 52
Cc1nn(-c2ccccc2)c(C)c1NC(=O)COC(=O)/C=C/c1ccccc1	TAAR1 antag 60 (no result: GPR7 antag)
COC(=O)CC(c1ccccc1F)N1Cc2ccccc2C1=O (configuration not stated)	none
CCOC(=O)c1c(C)[nH]c(C)c1C(=O)COC(=O)/C=C/c1ccccc1[N+](=O)[O-]	OX1R antag-1 35.3 (no result: GPR7 antag)
CCc1ccc(NC(=O)C2CCN(S(=O)(=O)c3ccc4c(c3)CC(C)N4C(C)=O)CC2)cc1 (configuration not stated)	TAAR1 antag 50, GPR7 antag 21, CHO parental Ca 36
CCCCCCCCN1C(=O)[C@H](CC(=O)NCC23CC4CC(CC(C4)C2)C3)C[C@@]2(C(=O)OC)CC(C)(C)CC=C12	none (no result: OX1R antag-1, OX1R antag-2, GPR7 antag, CHO parental Ca)
Nc1ccccc1SCC(O)Cn1ccc2ccccc21 (configuration not stated)	none (no result: TAAR1 antag, TAAR1 ag)
NS(=O)(=O)c1ccc(NC(=O)Nc2ccc(Cl)cc2)cc1	TAAR1 ag 41

Source: PubChem (The Scripps Research Institute Molecular Screening Center)
